HEK293 NFkB inh = inhibitors of the PMA/ionomycin-induced NF-kB reporter in HEK293 cells. HEK-293 NF-kB luciferase reporter, luminescence. inhibition, % at 3 µM. hit rate 0.21% among 62,000. AID 465;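 active = inhibition above the mean of all tested compounds plus 3 SD, cut at about 40% in these data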
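Reagent: PMA plus ionomycin mix as NF-kB-activating stimulus. Assay system: NF-kB luciferase reporter HEK-293 cells. Technique: luminescence from luciferase substrate reagent. Incubation: 1 h compound pre-incubation, 16 h PMA/ionomycin at 37 °C. Benchmarks: DMSO only as uninhibited control, 10 µM reference inhibitor as full inhibition. Repeats: tested once.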
HTR1E agonist = activates the human 5-HT1E serotonin receptor. P28566. CHO 5-HT1E Ga15 NFAT-bla reporter, FRET; 0% DMSO wells, 100% control agonist wells. activation, % at 6 µM. hit rate 0.69% among 65,000. AID 574;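 active = activation above a set limit, the screen-wide mean activation plus 3 SD, cut at about 8.5% in these data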
5HT1a antag = antagonists of human 5-HT1a serotonin receptor | inhibition, % at 10 µM | CHO 5-HT1a Ga15 NFAT-bla reporter, antagonist mode | hit rate 0.68% among 62,000;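 active = inhibition above the mean of all tested compounds plus 3 SD, cut at about 43% in these data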;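 note: receptor stimulated by 5-CT agonist at 100 nM near EC80; beta-lactamase reporter measured by ratiometric fluorescence of a cleavable substrate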
Target sequence (P08908 whole entry, looked up): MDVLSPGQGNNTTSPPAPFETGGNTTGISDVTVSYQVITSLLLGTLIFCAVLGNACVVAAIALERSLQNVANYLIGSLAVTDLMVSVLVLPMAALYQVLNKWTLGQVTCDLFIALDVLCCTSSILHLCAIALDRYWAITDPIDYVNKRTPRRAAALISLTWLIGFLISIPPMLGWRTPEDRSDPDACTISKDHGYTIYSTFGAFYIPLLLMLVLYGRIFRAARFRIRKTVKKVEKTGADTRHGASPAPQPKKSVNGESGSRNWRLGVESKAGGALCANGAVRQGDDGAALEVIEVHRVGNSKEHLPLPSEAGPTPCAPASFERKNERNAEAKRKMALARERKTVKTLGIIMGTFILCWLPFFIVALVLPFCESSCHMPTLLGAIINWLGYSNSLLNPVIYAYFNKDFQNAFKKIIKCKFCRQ
5HT1a ag = activates the human 5-HT1a serotonin receptor; P08908; CHO 5-HT1a Ga15 NFAT-bla reporter, FRET ratio; 0% basal, 100% maximal reference agonist; activation, % at 10 µM; hit rate 0.56% among 65,000; AID 567;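 active = activation above the screen-wide mean activation plus 3 SD, cut at about 19% in these data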
HTR1E antagonist = antagonists of human 5-HT1E serotonin receptor; P28566; CHO 5-HT1E Ga15 NFAT-bla reporter, FRET, antagonist; inhibition, % at 6 µM; hit rate 0.99% among 65,000; AID 571;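 active = inhibition above a set limit, the mean inhibition across every tested compound plus 3 SD, cut at about 29% in these data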;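 note: signal is the 460 over 535 nm emission ratio of beta-lactamase substrate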
SKBR3 24h inh = SK-BR-3 proliferation inhibitors. SK-BR-3 viability, CellTiter-Glo ATP luminescence, 24 h; active compounds read low. hit rate 0.47% among 41,000. viability, % at 10 µM;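 active = viability at or below the median of all test compounds minus 3 SD, in both replicates if run twice, cut at about 45% in these data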
Hits are given with their value; 0 = inactive; - = no result shown. Sampled rows, rich in hits. Any-hit rate of the full collection: about 2.9%.

SMILES	HEK293 NFkB inh	HTR1E agonist	5HT1a antag	5HT1a ag	HTR1E antagonist	SKBR3 24h inh
Cc1cccc(-c2cc3nc4c(c(N5CCCC(O)C5)n3n2)CCC4)c1 (stereo not drawn)	0	0	0	0	49.8	0
COc1ccc(C(=O)N2c3ccc(F)cc3CCC2C)cc1OC (stereo not drawn)	0	0	0	0	0	0
CC(=O)C1=C(O)C(=O)N(CCN2CCOCC2)C1c1ccccc1 (stereo not drawn)	0	9.3	0	0	0	-
Cn1cc(S(=O)(=O)Cc2ccc(F)cc2)c2ccccc21	0	0	0	0	0	-
COc1ccc(-c2cc(C(=O)N3CCN(C(c4ccccc4)c4ccccc4)CC3)no2)cc1	0	0	44.0	0	0	0
COc1ccccc1-c1nnc2sc(-c3cnccn3)nn12	0	0	0	0	0	0
O=C(NCc1ccco1)C(C(=O)c1ccc(F)cc1)n1ccccc1=O (stereo not drawn)	0	0	0	0	0	0
CCOC(=O)Nc1ccc2c(c1)N(C(=O)CCN1CCOCC1)c1ccccc1S2	0	0	0	0	0	0
CCOC(=O)N1CCN(C(=O)c2ccc3c(=O)n(Cc4ccccc4)c(=S)[nH]c3c2)CC1	0	0	0	0	0	0
O=C(N1CCCC1)n1c(Cc2ccccc2)nc2ccccc21	0	0	0	0	0	-
COc1ccc(Br)cc1C1NC(=O)c2c(sc3c2CCN(C)C3)N1 (stereo not drawn)	0	0	0	0	0	43
CCOc1cccc(C(=O)Nc2ccccc2N2CCN(C(=O)C(C)C)CC2)c1	0	0	0	0	0	0
c1ccc2c(-c3nc(C4CCCCC4)no3)cc(-c3ccncc3)nc2c1	0	0	0	0	0	-
COc1ccc(OCC(O)Cn2c(=N)n(Cc3ccccc3)c3ccccc32)cc1 (stereo not drawn)	0	0	47.5	0	0	0
CCOC(=O)Nc1ccc2c(c1)N(C(=O)CCN1CCOCC1)c1ccccc1S2=O (stereo not drawn)	0	0	51.9	0	0	0
O=C(Cc1ccc(F)cc1)Nc1c2c(nn1-c1cccc(Cl)c1)CS(=O)C2 (stereo not drawn)	0	0	0	0	0	36
CCOC(=O)c1cnc(-n2nc(C)cc2C)nc1NCc1ccc2c(c1)OCO2	0	0	43.2	0	0	0
CCN(CC(=O)N1CCN(C)CC1)S(=O)(=O)c1ccc(Cl)cc1	0	0	0	0	0	0
COC(=O)c1cc(Br)c(=O)n(Cc2ccc3c(c2)OCO3)c1	-	0	-	0	0	0
Cc1cccc(-c2cc3nc4c(c(N5CCOCC5)n3n2)CCCC4)c1	0	0	0	0	39.6	0
O=C(c1cc(-c2ccco2)on1)N1CCN(C(c2ccccc2)c2ccccc2)CC1	0	0	42.6	0	0	0
Cn1c(Cn2c(=O)sc3ccccc32)nnc1SCC(=O)NCc1ccc(F)cc1	0	0	0	40.2	0	-
COc1ccccc1-c1cc(C(F)(F)F)nc(S(=O)(=O)CCCC(=O)N2CCCCC2C)n1 (stereo not drawn)	0	0	64	0	0	38
Cc1cc(C)nc(N2CCN(c3nc(C)nc4c3oc3ccccc34)CC2)n1	0	0	0	0	0	-
Cc1ccc(NC(=O)CC2Nc3ccccc3NC2=O)cc1Cl (stereo not drawn)	0	14	0	34	0	-
SMILES	HEK293 NFkB inh	HTR1E agonist	5HT1a antag	5HT1a ag	HTR1E antagonist	SKBR3 24h inh
COc1ccc(CNc2nc3nc(-c4ccccc4)cc(=O)n3[nH]2)cc1OC	0	0	0	0	0	0
CCOC(=O)c1ccc(NCc2ccc3c(c2)OCO3)cc1	0	0	0	0	0	43.1
On1onc2c3cc(-c4ccccc4)nc3ccc21	0	0	49.6	0	33.0	-
COc1ccc(OC)c(C2=Nn3c(nnc3-c3ccco3)SC2)c1	-	0	-	0	0	0
COc1ccc2nc(NC(=O)CCc3nc(-c4ccccc4F)no3)sc2c1	0	0	0	0	0	0
Cc1cccc(OCC(O)Cn2c(=N)n(CCN3CCCCC3)c3ccccc32)c1 (stereo not drawn)	0	0	68.4	0	0	0
COc1ccccc1-c1nnc2sc(-c3cc4ccccc4o3)nn12	0	0	0	0	36	0
N#Cc1cc2c(=O)n3ccccc3nc2n(CCCN2CCOCC2)c1=O	0	0	0	0	0	0
C=CCn1c2ccccc2c2nnc(SCN3C(=O)c4ccccc4C3=O)nc21	-	-	-	-	-	0
CC(Sc1nc2ccccc2s1)C(=O)N1CCOCC1 (stereo not drawn)	0	0	0	0	0	0
CCCCCn1c(SCCN2CCOCC2)nc2c1c(=O)[nH]c(=O)n2C	0	0	0	0	0	0
COc1cccc2cc(C(=O)NCC3CCCO3)c(=O)oc12 (stereo not drawn)	0	0	0	0	0	0
O=C(c1ccccc1)N1CCN(c2ccc(NCc3ccc4c(c3)OCO4)cc2)CC1	0	0	0	0	0	-
Cc1onc(-c2ccccc2)c1C(=O)Nc1cc(C(F)(F)F)ccc1N1CCOCC1	0	0	0	0	40.5	-
COC(=O)C1=COC(C)C2CN3CCc4c([nH]c5ccccc45)C3CC12 (stereo not drawn)	0	0	0	20	0	0
Brc1cccc(-c2nnc(SCc3nc4ccccc4[nH]3)o2)c1	0	0	0	0	28.6	0
Cc1ccc(C)c(S(=O)(=O)NC(CC(C)C)C(=O)O)c1 (stereo not drawn)	0	0	0	0	0	0
COc1ccc(S(=O)(=O)N2CCCCC2)cc1C(C)C	0	34	0	0	0	0
CC(C)COC(=O)NCCCOC(=O)Nc1ccccc1	0	0	0	224	0	0
c1ccc2[nH]c(CSc3nnc(-c4ccncc4)o3)nc2c1	0	0	0	0	0	0
Cn1c(=O)c2c(nc(SCc3cccnc3)n2Cc2ccccc2)n(C)c1=O	0	0	0	0	0	-
COc1ccccc1N1CCN(C/C=C/c2ccc(N(C)C)cc2)CC1	0	9.7	78.7	0	0	-
N#Cc1cn(-c2ccccc2)nc1-c1ccccc1	0	0	0	0	34	-
COc1ccccc1N1CCN(C(=O)CSc2nc(C)c(Cc3ccccc3)c(=O)[nH]2)CC1	0	20	0	0	0	0
COc1ccc(N(CC(=O)Nc2cc(Cl)ccc2OC)S(=O)(=O)c2c(C)noc2C)cc1	0	0	0	0	35.1	0
SMILES	HEK293 NFkB inh	HTR1E agonist	5HT1a antag	5HT1a ag	HTR1E antagonist	SKBR3 24h inh
CCOc1ccc(C2CC(c3cccc(OC)c3OC)n3nnnc3N2)cc1Cl (stereo not drawn)	0	0	0	0	0	0
CCOC(=O)N1CCN(S(=O)(=O)c2ccc(F)c(C(=O)Nc3cccc(C)c3C)c2)CC1	0	0	0	0	0	-
CCC(=O)NCCc1cc2cc(C)c(C)cc2[nH]c1=O	0	0	0	224	0	0
COc1cc(C(=O)N2CCN(c3cccc(C)c3C)CC2)cc(OC)c1OC	0	0	0	0	50	-
CCCC(c1nnnn1Cc1ccco1)N1CCC(C(N)=O)CC1 (stereo not drawn)	0	0	0	0	0	0
COc1ccccc1N1CCN(c2nc(C)nc3c2oc2ccccc23)CC1	0	0	66.7	0	58.4	0
CCc1nccn1S(=O)(=O)c1ccc(Br)cc1Br	0	0	0	0	0	0
O=S(=O)(c1ccccc1)N1CCN(Cc2cccc(Cl)c2)CC1	0	0	0	0	0	0

Source: PubChem
